# An excerpt weighted towards active compounds, which were near 4% of everything screened.
# E-selectin induc = E-selectin induction on HUVECs; HUVEC E-selectin immunofluorescence imaging; normalized: neutral wells 0, TNF-alpha wells 100; AID 686992; P16581; 260,000 compounds, 0.37% hits; activation, % at 7.58 µM;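 active = mean E-selectin-positive cell signal at least 10% of the positive control, reached in at least 60% of replicates, without over 20% cell loss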
#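 Test system: HUVEC; input: 3,000 HUVEC/well; measured by: immunofluorescence imaging; read-out: % PE-positive cells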
# SIRT5 block = sirtuin-5 (human) deacylase inhibition; Q9NXA8; Purified SirT5, succinyl-peptide AMC, trypsin-coupled fluorescence; inhibition, % at 15 µM; 330,000 compounds, 1.1% hits; in the data active = inhibition above about 15%
# Target sequence (Q9NXA8 whole entry, looked up): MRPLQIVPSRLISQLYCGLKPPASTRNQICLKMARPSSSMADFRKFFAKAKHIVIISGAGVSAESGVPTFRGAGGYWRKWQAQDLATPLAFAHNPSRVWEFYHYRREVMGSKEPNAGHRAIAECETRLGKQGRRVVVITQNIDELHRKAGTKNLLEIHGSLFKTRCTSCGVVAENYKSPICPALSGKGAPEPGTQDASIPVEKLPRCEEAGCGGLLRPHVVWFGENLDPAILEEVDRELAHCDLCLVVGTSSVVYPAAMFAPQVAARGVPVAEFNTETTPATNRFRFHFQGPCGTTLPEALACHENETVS
# rRNA inh HTS = inhibits bacterial ribosomal RNA function over humanized ribosomes. GFP signal change (wild-type ribosome), % (concentration not given with the values). 350,000 compounds, 1.6% hits. AID 720706. E. coli WT GFP vs humanized-ribosome RFP mutants, fluorescence, 24 h; stronger effect = lower value; DMSO median 0, no signal -100;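 active = significant combined selectivity score with lowered wild-type GFP, culture density cut under 30%, mutant RFP and density less affected; inactive = any of these conditions unmet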
# FN deposition inh = fibronectin deposition inhibition. 350,000 compounds, 0.086% hits. AID 743247. inhibition, % at 12.6 µM. AH1F fibroblasts, Alexa488-fibronectin deposition fluorescence, overnight;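 active = mean inhibition across replicates of 30% or more, regardless of how many single replicates reach that level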
#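 Material: AH1F fibroblast monolayer depositing Alexa488-labelled fibronectin into matrix / Amount: 10000 AH1F cells per well / Signal: fluorescence 485/525 nm / Medium: DMEM, 2% serum / Compound: single dose, pinned / Incubation: 1 h cell adhesion before compound, then overnight fibronectin incubation / Reagent: Alexa488-FN, 24 nM final / Read-out: inhibition of fibronectin deposition signal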
# FGF22 binding-1 = FGF22 (human) thermal shift binding; activity (Tm shift, normalised), % at 9.99 µM; AID 651658; Q9HCT0; 340,000 compounds, 1.5% hits; recombinant FGF22 thermal shift, SYPRO orange fluorescence; percent of sucrose octasulfate shift, DMSO zero;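 active = mean Tm shift, scaled 0 neutral to 100 positive control, at about 1.3% or above, every replicate too, limit read from the data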
# Target sequence (Q9HCT0 whole entry, looked up): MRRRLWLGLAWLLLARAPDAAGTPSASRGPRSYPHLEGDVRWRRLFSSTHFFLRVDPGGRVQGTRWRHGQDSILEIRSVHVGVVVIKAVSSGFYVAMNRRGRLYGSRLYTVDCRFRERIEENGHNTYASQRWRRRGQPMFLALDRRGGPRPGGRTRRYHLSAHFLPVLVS
# Statin myotox sup = protects C2C12 myotubes from simvastatin toxicity; AID 602340; rescue of ATP level, % at 7.49 µM; ATP luminescence, 48 h; scaled: DMSO 0, geranylgeraniol control 100; 330,000 compounds, 0.78% hits;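 active = mean ATP rescue above about 67%, or every replicate alone reaching that limit, limit read from the data, passing the limit was not always enough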;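 note: myotubes were challenged with 10 µM simvastatin during compound exposure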
# FGF22 binding-2 = binders of human FGF22 by thermal shift; shares compounds with FGF22 binding-1; AID 720646; thermal shift activity, °C (ΔTm) at 38 µM; recombinant FGF22 thermal shift, SYPRO orange fluorescence; 1,000 compounds, 2% hits;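 active = fitted rise in melting shift crosses a set limit at or below the top valid dose tested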
# SYPRO no-protein = counter-screen for FGF22 binders: compound-only thermal shift, no protein. shares compounds with FGF22 binding-1. compound-only SYPRO orange thermal shift counter-screen. AC50, µM (highest dose often 38 µM). 1,000 compounds, 2% hits. AID 743019;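 active = rising signal whose fitted curve reaches the 0.54 level within the top valid dose, showing a melting point, actives reach about 13 µM in these data; inactive = the rest, including activity in the opposite direction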; note: value is where the raw curve crosses a fixed level and not half-maximal
# A number is an active result; . = inactive; ? = inconclusive; / = no result given.
SMILES,E-selectin induc,SIRT5 block,rRNA inh HTS,FN deposition inh,FGF22 binding-1,Statin myotox sup,FGF22 binding-2,SYPRO no-protein
COc1cccc(NC(=O)N(C)C[C@H]2Oc3cc(-c4ccccc4F)ccc3S(=O)(=O)N([C@@H](C)CO)C[C@H]2C)c1,/,19.3,.,.,2.8,.,.,.
O=C(N/N=C\c1cccnc1)c1cc(-c2ccc(Cl)s2)[nH]n1,.,.,.,.,1.3,/,.,.
CCNC(=O)Nc1ccc2c(c1)C(=O)N(C)[C@H]1CC[C@H](CC(=O)NCc3ccc(F)cc3)O[C@H]1CO2,.,.,.,.,28.2,.,.,.
C[C@H](CO)N1C[C@H](C)[C@@H](CN(C)C(=O)Nc2ccc3c(c2)OCO3)Oc2c(NC(=O)c3cnccn3)cccc2C1=O,.,.,.,/,6.3,.,.,.
C[C@H]1CN([C@@H](C)CO)C(=O)c2cccc(NS(=O)(=O)c3ccc(Cl)cc3)c2O[C@@H]1CN(C)S(=O)(=O)c1cn(C)cn1,.,/,.,/,/,/,/,/
O=C(N/N=C/c1ccc(N2CCOCC2)cc1)c1ccc(NS(=O)(=O)c2cccs2)cc1,.,.,.,.,.,.,/,/
O=C(CN1CCN(c2nc(-c3ccccc3)cs2)CC1)NNC(=O)c1ccc(Br)cc1,/,/,/,.,/,.,/,/
O=C(NC1CCCC1)N[C@@H]1C=C[C@H](CC(=O)N2CCOCC2)O[C@@H]1CO,.,.,.,.,.,.,/,/
Cc1noc(C)c1NC(=O)Nc1ccc2c(c1)C(=O)N(C)[C@H]1CC[C@H](CC(=O)N[C@@H]3CCN(Cc4ccccc4)C3)O[C@@H]1CO2,.,.,.,.,1.8,.,.,.
[N-]=[N+]=NCc1ccccc1C[C@]1(C(N)=O)N=C(c2ccc(OCCCO)cc2)O[C@H]1c1ccccc1,/,.,/,/,.,/,/,/
CC(C)N(C[C@H]1[C@H](c2ccccc2)[C@@H](CO)N1S(C)(=O)=O)C(=O)CN(C)C,.,/,.,.,1.2,.,.,.
COc1ccc(N(CC(=O)N/N=C/c2ccc(OC)c(OC)c2)S(=O)(=O)c2ccccc2)cc1,/,.,.,.,1.5,.,.,.
C[C@@H]1CN([C@@H](C)CO)S(=O)(=O)c2ccc(C#CC(C)(C)O)cc2O[C@@H]1CN(C)C(=O)C1CCCCC1,.,.,.,/,.,.,/,/
N#C[C@H]1[C@@H](c2ccc(C#CCC3CCCC3)cc2)[C@H](CO)N1C(=O)CN1CCOCC1,.,.,.,.,19.2,.,.,.
COc1ccc(S(=O)(=O)Nc2ccc3c(c2)C(=O)N([C@@H](C)CO)C[C@@H](C)[C@@H](CN(C)C)OCCCC[C@@H](C)O3)cc1,.,.,.,.,2.1,/,.,.
CCc1noc(C)c1C(=O)OCC(=O)NCc1ccccc1,/,.,.,.,.,.,/,/
CCOc1ccc(N2CC(C(=O)NCCc3c[nH]c4ccc(OC)cc34)CC2=O)cc1 (stereo not given),/,.,.,.,.,.,/,/
CCCN(C(=O)Cc1c(C(=O)O)n(C)c2ccccc12)c1cccc(C)c1,/,.,.,.,.,.,/,/
C[C@H]1CN([C@@H](C)CO)C(=O)c2cc(NS(=O)(=O)c3ccc(Cl)cc3)ccc2O[C@H]1CN(C)S(=O)(=O)c1cccs1,.,.,.,/,.,?,/,/
O=C(c1ccc(F)cc1)N1CC(=O)N2[C@@H](CO)[C@H](c3ccc(C#CC4CC4)cc3)[C@@H]2C1,.,.,.,.,/,/,/,/
NC(=NCCc1c[nH]c2ccccc12)NS(=O)(=O)c1ccc(F)cc1,.,.,-20,.,2.7,/,.,.
COC(=O)C1=C(CS(=O)(=O)c2ccc(OC)c(OC)c2)NC(=O)NC1c1ccc(O)c(OC)c1 (stereo not given),.,.,.,.,.,.,/,/
C=CCn1cccc(C(=O)Nc2ccc(OC)cc2)c1=O,/,.,.,.,/,/,/,/
Cc1nn(-c2ccccc2)c(C)c1NC(=O)COc1ccc(C#N)cc1,.,.,.,.,.,.,/,/
O=C(C[C@@H]1C[C@@H]2c3cc(NC(=O)Nc4ccccc4F)ccc3O[C@@H]2[C@@H](CO)O1)NCc1cc(F)ccc1F,.,.,.,.,.,.,/,/
SMILES,E-selectin induc,SIRT5 block,rRNA inh HTS,FN deposition inh,FGF22 binding-1,Statin myotox sup,FGF22 binding-2,SYPRO no-protein
O=C(O)C1CSC2(CCN(Cc3ccccc3)CC2)N1 (stereo not given),/,.,.,/,39.0,.,.,.
Oc1ccc(-c2csc(Nc3ccccn3)n2)c(O)c1,.,.,.,.,2.8,.,.,11.4µM
COCCn1c(SCC(=O)Nc2ccc(F)cc2)nc2c([nH]c3ccccc32)c1=O,.,.,.,.,.,/,/,/
C[C@H]1CN([C@@H](C)CO)C(=O)c2cccc(NC(=O)NC3CCCCC3)c2O[C@H]1CN(C)Cc1ccc(C(=O)O)cc1,/,.,.,/,.,.,/,/
C[C@@H]1CN([C@@H](C)CO)C(=O)c2cc(NC(=O)Nc3ccccc3)ccc2O[C@@H](C)CCCCO[C@@H]1CN(C)Cc1ccncc1,.,/,.,.,/,/,/,/
O=C(C[C@H]1CC[C@H]2[C@@H](COC[C@@H](O)CN2S(=O)(=O)c2cccc(F)c2)O1)Nc1ccc(-c2ccccc2)cc1,.,.,.,.,3.3,.,.,.
O=S(=O)(NC[C@H]1N[C@H](CO)[C@H]1c1ccccc1)c1ccccc1,.,.,.,.,2.4,.,.,.
O=C(O)C1CCN(S(=O)(=O)Cc2ccccc2)CC1,.,.,.,.,12,.,.,.
CC(=O)c1cccc(NC(=O)CSc2ccc(-c3ccco3)nn2)c1,.,.,.,.,.,.,/,/
CC(C)NC(=O)N[C@@H]1C=C[C@@H](CC(=O)NCc2ccc(Oc3ccccc3)cc2)O[C@H]1CO,.,.,.,.,.,.,/,/
COc1ccc(-n2c(C)nn(CCOc3ccccc3)c2=O)cc1,/,.,.,/,.,/,/,/
O=C(N/N=C/c1ccc(O)cc1)c1cccc(N/N=C/c2ccc(O)cc2)c1,.,.,.,.,1.7,.,.,.
COC(=O)[C@H]1[C@H](CO)[C@H]2Cn3c(ccc(-c4ccc(F)cc4)c3=O)[C@H]2N1C,.,.,.,/,.,.,/,/
C[C@@H]1CN([C@H](C)CO)S(=O)(=O)c2ccc(/C=C/c3ccccc3)cc2O[C@@H]1CN(C)C(=O)NC1CCCCC1,/,.,.,/,.,.,/,/
C[C@H](CO)N1C[C@H](C)[C@@H](CN(C)S(=O)(=O)c2ccc(C#N)cc2)OCc2ccccc2-c2ccccc2C1=O,.,.,.,.,.,.,/,/
Cc1ccc(OCC(=O)Nc2ccccc2F)cc1,.,.,.,.,.,/,/,/
